In assay [1] the test system is Solanum lycopersicum. In words: Phytotoxicity against Solanum lycopersicum (tomato) assessed as growth inhibition of root length measured 5 days post treatment. Format: functional, organism-based. An outline of the steps:
(§1)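 Lettuce or tomato seeds were grown for 5 days on one filter-paper sheet in 90 mm dishes. The medium was aqueous 10^-2 M MES adjusted to pH 6.0 with NaOH. Compounds were taken from DMSO stocks and diluted into buffer (5 μL DMSO/mL), giving final levels of 1, 0.5, 0.1, 0.05 and 0.01 mM. Root length was acquired automatically. EC50 came from a constant-slope sigmoidal dose-response fit versus log concentration.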

The test system of assay [2] is Allium cepa. The assay can be described thus: Phytotoxicity against Allium cepa (onion) assessed as growth inhibition of root length measured 7 days post treatment. Type of assay: functional, organism-based. To be noted: for IC50: 168 h. Put shortly: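 Onion seeds germinated in 90 mm Petri dishes on one filter-paper sheet, in aqueous 10^-2 M MES buffer brought to pH 6.0 with NaOH. Compounds were dissolved in DMSO and diluted into buffer (5 μL DMSO/mL) to test concentrations of 1, 0.5, 0.1, 0.05 and 0.01 mM. Root length was recorded after 7 days by automated image acquisition. EC50 was derived from a constant-slope sigmoidal fit on a log concentration scale.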

Assay [3] deals with Lactuca sativa. In words: Phytotoxicity against Lactuca sativa (lettuce) assessed as growth inhibition of root length measured 5 days post treatment. Type of assay: functional, organism-based. Put shortly: as §1
Assay [4] concerns Lepidium sativum. In words: Phytotoxicity against Lepidium sativum assessed as growth inhibition of root length measured 4 days post treatment. Type of assay: functional, organism-based. To be noted: for IC50: 96 h. Put shortly:
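Cress bioassay run over 4 days in 90 mm Petri dishes with one filter-paper sheet. Seeds were in aqueous 10^-2 M MES buffer at pH 6.0, set with 1 M NaOH. DMSO stocks were diluted into buffer at 5 μL/mL to final concentrations of 1, 0.5, 0.1, 0.05 and 0.01 mM. Root length was recorded by an automated system. Values were fitted to a constant-slope sigmoidal curve against log concentration to obtain EC50.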

Assay [5] concerns Lepidium sativum. In words: Phytotoxicity against Lepidium sativum assessed as growth inhibition of root length at < 1 uM measured 4 days post treatment. Format: functional, organism-based.
Assay [6] concerns Allium cepa. In words: Phytotoxicity against Allium cepa (onion) assessed as growth inhibition of root length at 1 uM measured 7 days post treatment. Type of assay: functional. The settings on record: 168 h, read-out: GI.
Assay [7] concerns Allium cepa. In words: Phytotoxicity against Allium cepa (onion) assessed as growth inhibition of root length at 1 to 5 uM measured 7 days post treatment. Type of assay: functional, organism-based. An outline of the steps: (§2)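 Seeds germinated in Petri dishes on one filter-paper sheet, in aqueous solution buffered with 10^-2 M MES and brought to pH 6.0 with NaOH. Compounds were dissolved in DMSO, then diluted into buffer (5 μL DMSO/mL). Root length was recorded by automated image acquisition with statistical analysis.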

Assay [8] concerns Solanum lycopersicum. The assay can be described thus: Phytotoxicity against Solanum lycopersicum (tomato) assessed as growth inhibition of root length at 1 uM measured 5 days post treatment. Type of assay: functional. To be noted: 120 h, read-out: GI. Put shortly: as §2
For assay [9], the system named is Lactuca sativa. In words: Phytotoxicity against Lactuca sativa (lettuce) assessed as growth inhibition of root length at 5 uM measured 5 days post treatment. Format: functional. The settings on record: 120 h, read-out: GI. Put shortly:
as §2

For assay [10], the system named is Solanum lycopersicum. The assay can be described thus: Phytotoxicity against Solanum lycopersicum (tomato) assessed as growth inhibition of root length at 1 to 5 uM measured 5 days post treatment. Format: functional, organism-based. Put shortly:
as §2

Assay [11] deals with Lactuca sativa. In words: Phytotoxicity against Lactuca sativa (lettuce) assessed as growth inhibition of root length at 1 to 5 uM measured 5 days post treatment. Type of assay: functional, organism-based. Put shortly:
as §2

Each structure is given as a SMILES string. The source made the active and inactive calls. The calls are words filed in the database; no cut-off is given here.

Usually IC50 stands for the point on the concentration scale where inhibition reaches its midpoint.

For `CCC1Oc2c(Cl)cccc2N(O)C1=O` (stereo not drawn), the “growth inhibition (GI)” value in assay [1], in assay [2], in [3] and in assay [4] was “Active” in each case.
Regarding `CCC(=O)ON1C(=O)COc2c(Cl)cccc21`, the “growth inhibition (GI)” value in assay [1], in assay [2], in [3] and in assay [4] was “Active” in each case.
As to `CCC1Oc2ccc(Cl)cc2N(O)C1=O` [6-Cl-2-Et-D-DIBOA], the “growth inhibition (GI)” value in [1], in [2], in [3], in assay [5] and in assay [4] was “Active” each time. Moreover, the concentration for half-maximal inhibition (IC50) turned out to be 2300 nM in assay [1] (120 h), 1600 nM in [2] and 400 nM in assay [4]. The inhibition of growth at 1 µM in [6] was 60%.
Regarding `CCCC1Oc2c(Cl)cccc2N(O)C1=O` (stereo not drawn), the “growth inhibition (GI)” value in assay [1], in assay [2], in assay [3] and in assay [4] was “Active” each time.
On to `CCCCC(=O)ON1C(=O)COc2ccc(F)cc21`, for which the “growth inhibition (GI)” value in [1], in [2], in [3] and in [4] was “Active” in each case.
For the molecule `O=C1C(c2ccccc2)Oc2ccc(F)cc2N1O` (stereo not drawn), the “growth inhibition (GI)” value in assay [1], in [2], in assay [3] and in [4] was “Active” throughout.
Turning to `O=C1C(c2ccccc2)Oc2ccc(Cl)cc2N1O` (stereo not drawn), the “growth inhibition (GI)” value in [1], in [2], in [3] and in assay [4] was “Active” throughout.
As to `CCC1Oc2ccc(F)cc2N(O)C1=O` [6-F-2-Et-D-DIBOA], the “growth inhibition (GI)” value in assay [1], in [2], in assay [3] and in assay [4] was “Active” throughout. In addition, the values for the IC50 in [2] and in assay [4] were 1300 nM and 1000 nM, respectively. The inhibition of growth at 1 µM in assay [6] worked out at 50%.
As for `CCC(=O)ON1C(=O)COc2ccc(F)cc21`, the “growth inhibition (GI)” value in assay [1], in assay [2], in assay [3], in [5] and in assay [4] was “Active” throughout.
As to `CCCON1C(=O)COc2ccc(Cl)cc21` [6-Cl-4-Pr-D-DIBOA], the “growth inhibition (GI)” value in [7], in assay [1], in assay [2], in assay [3], in assay [10] and in assay [11] was “Active” each time. The “growth inhibition (GI)” value in assay [4] is “Active”. Moreover, the inhibition of growth at 1 µM in [8] and in [6] was 50% each time. The values for the IC50 in [2] and in [4] were 200 nM and 60 nM, respectively. The inhibition of growth at 5 µM in assay [9] worked out at 50%.
Regarding `O=C1C(c2ccccc2)Oc2c(Cl)cccc2N1O` (stereo not drawn), the “growth inhibition (GI)” value in assay [1], in assay [2], in assay [3] and in [4] was “Active” each time.
For `CCCC1Oc2ccc(Cl)cc2N(O)C1=O` (stereo not drawn), the “growth inhibition (GI)” value in assay [1], in assay [2], in assay [3] and in [4] was “Active” in each case.
For the molecule `CCCCC(=O)ON1C(=O)COc2ccc(Cl)cc21` [6-Cl-4-Val-D-DIBOA], the “growth inhibition (GI)” value in assay [7], in [1], in assay [2], in assay [3], in assay [5] and in [10] was “Active” throughout. Also, the “growth inhibition (GI)” value in assay [11] and in [4] was “Active” in each case. For the same molecule, the inhibition of growth at 1 µM in assay [8] is 50%; in assay [6] it was 90%. Moreover, the half-inhibitory concentration (IC50) in assay [2] came out at 200 nM; in assay [4] it was 60 nM. Besides, in assay [9], the inhibition of growth at 5 µM worked out at 50%.

(Values after ChEMBL document CHEMBL3046968, “Combined strategy for phytotoxicity enhancement of benzoxazinones” (J Agric Food Chem, 2010).)
